Laboratory results published in ChEMBL document CHEMBL3227941, “3-Substituted adenines. In vitro enzyme inhibition and antiviral activity” (J Med Chem, 1979).
Active and inactive are the calls of the source. The calls are words filed in the database; no cut-off is given here.

Tests used:
Vaccinia virus [1] = experiment: Antiviral activity against Vaccinia virus infected in African green monkey BSC-1 cells assessed as inhibition of virus multiplication at 50 ug/ml after 96 hrs by plaque reduction assay; format: functional; details: Orthopoxvirus vaccinia, BSC-1, 96 h
Human alphaherpesvirus 1 [2] = experiment: Antiviral activity against HSV1 infected in African green monkey BSC-1 cells assessed as inhibition of virus multiplication at 12 ug/ml after 96 hrs by plaque reduction assay; format: functional; details: Human alphaherpesvirus 1, BSC-1, 96 h
[3] = molecular target: T1, Dopamine beta-hydroxylase (Bos taurus, UniProt P15101); experiment: Inhibition of bovine adrenal medullae dopamine-beta-hydroxylase; set-up: species or system Adrenal medulla; details: read-out: I50 (converted)
T1 sequence (P15101 whole entry): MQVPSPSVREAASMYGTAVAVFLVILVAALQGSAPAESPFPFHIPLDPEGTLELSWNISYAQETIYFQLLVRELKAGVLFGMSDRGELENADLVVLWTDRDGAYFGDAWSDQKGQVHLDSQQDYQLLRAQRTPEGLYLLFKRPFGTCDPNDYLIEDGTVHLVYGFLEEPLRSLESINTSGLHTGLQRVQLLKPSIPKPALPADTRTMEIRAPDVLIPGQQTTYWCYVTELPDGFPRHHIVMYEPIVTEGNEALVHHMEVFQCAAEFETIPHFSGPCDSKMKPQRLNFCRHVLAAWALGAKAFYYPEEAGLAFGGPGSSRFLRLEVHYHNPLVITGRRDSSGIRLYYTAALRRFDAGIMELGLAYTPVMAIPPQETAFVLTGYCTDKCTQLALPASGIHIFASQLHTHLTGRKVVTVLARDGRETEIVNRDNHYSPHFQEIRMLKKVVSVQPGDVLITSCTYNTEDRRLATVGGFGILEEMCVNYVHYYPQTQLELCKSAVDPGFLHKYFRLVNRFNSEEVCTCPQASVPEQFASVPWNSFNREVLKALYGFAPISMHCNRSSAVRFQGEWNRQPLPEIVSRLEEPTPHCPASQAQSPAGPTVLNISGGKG

Vaccinia virus [4] = experiment: Antiviral activity against Vaccinia virus infected in African green monkey BSC-1 cells assessed as inhibition of virus multiplication at 25 ug/ml after 96 hrs by plaque reduction assay; format: functional; details: Orthopoxvirus vaccinia, BSC-1, 96 h
Human alphaherpesvirus 1 [5] = experiment: Antiviral activity against HSV1 infected in African green monkey BSC-1 cells assessed as inhibition of virus multiplication at 6 ug/ml after 96 hrs by plaque reduction assay; format: functional; details: Human alphaherpesvirus 1, BSC-1, 96 h
Human alphaherpesvirus 1 [6] = experiment: Antiviral activity against HSV1 infected in African green monkey BSC-1 cells assessed as inhibition of virus multiplication at 25 ug/ml after 96 hrs by plaque reduction assay; format: functional; details: Human alphaherpesvirus 1, BSC-1, 96 h
Human alphaherpesvirus 1 [7] = experiment: Antiviral activity against HSV1 infected in African green monkey BSC-1 cells assessed as inhibition of virus multiplication at 50 ug/ml after 96 hrs by plaque reduction assay; format: functional; details: Human alphaherpesvirus 1, BSC-1, 96 h
Vaccinia virus [8] = experiment: Antiviral activity against Vaccinia virus infected in African green monkey BSC-1 cells assessed as inhibition of virus multiplication at 12 ug/ml after 96 hrs by plaque reduction assay; format: functional; details: Orthopoxvirus vaccinia, BSC-1, 96 h
Vaccinia virus [9] = experiment: Antiviral activity against Vaccinia virus infected in African green monkey BSC-1 cells assessed as inhibition of virus multiplication at 100 ug/ml after 96 hrs by plaque reduction assay; format: functional; details: Orthopoxvirus vaccinia, BSC-1, 96 h
[10] = Cytotoxicity against Vaccinia virus infected African green monkey BSC1 cells at 100 ug/ml; format: cell-based; details: chlorocebus aethiops, bsc-1
Vaccinia virus [11] = experiment: Antiviral activity against Vaccinia virus infected in African green monkey BSC-1 cells assessed as inhibition of virus multiplication at 6 ug/ml after 96 hrs by plaque reduction assay; format: functional; details: Orthopoxvirus vaccinia, BSC-1, 96 h
[12] = Cytotoxicity against Vaccinia virus infected African green monkey BSC1 cells at 50 ug/ml; format: cell-based; details: chlorocebus aethiops, bsc-1
Vaccinia virus [13] = experiment: Antiviral activity against Vaccinia virus infected in African green monkey BSC-1 cells assessed as inhibition of virus multiplication at 3 ug/ml after 96 hrs by plaque reduction assay; format: functional; details: Orthopoxvirus vaccinia, BSC-1, 96 h
[14] = Cytotoxicity against HSV1 infected African green monkey BSC1 cells at 50 ug/ml; format: cell-based; details: chlorocebus aethiops, bsc-1
[15] = Cytotoxicity against Vaccinia virus infected African green monkey BSC1 cells at 25 ug/ml; format: cell-based; details: chlorocebus aethiops, bsc-1
[16] = Cytotoxicity against HSV1 infected African green monkey BSC1 cells at 25 ug/ml; format: cell-based; details: chlorocebus aethiops, bsc-1
[17] = test system: Transmissible gastroenteritis virus; experiment: Antiviral activity against Transmissible gastroenteritis virus infected in pig at 25 mg/animal administered 3 times per day; format: functional, organism-based
How it was run: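 Piglets weighing 4-5 lb dosed at 25 mg/pig three times daily and challenged with virus. Weight and survival monitored against untreated controls over 72 h.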

Human alphaherpesvirus 1 [18] = experiment: Antiviral activity against HSV1 infected in mouse assessed as assessed as protection against viral infection; format: functional, organism-based
Sus scrofa = experiment: Toxicity in Transmissible gastroenteritis virus infected pig at 25 mg/animal administered 3 times per day; format: organism-based; details: in vivo
How it was run: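 Piglets (4-5 lb), four per treated group with two untreated controls, were given 25 mg/pig three times a day and challenged with virus. Body weight was followed from 24 h after challenge through 48 h, and animals were watched for signs of illness and for deaths.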

Vaccinia virus [19] = experiment: Antiviral activity against Vaccinia virus infected in mouse assessed as assessed as protection against viral infection; format: functional, organism-based; details: Orthopoxvirus vaccinia

SMILES	inhibition at 50 µg/mL (Vaccinia virus [1]) [%]	inhibition at 12 µg/mL (Human alphaherpesvirus 1 [2]) [%]	IC50 [3] [µM]	inhibition at 25 µg/mL (Vaccinia virus [4]) [%]	inhibition at 6 µg/mL (Human alphaherpesvirus 1 [5]) [%]	inhibition at 25 µg/mL (Human alphaherpesvirus 1 [6]) [%]	inhibition at 50 µg/mL (Human alphaherpesvirus 1 [7]) [%]	inhibition at 12 µg/mL (Vaccinia virus [8]) [%]	inhibition at 100 µg/mL (Vaccinia virus [9]) [%]	Activity [10]	inhibition at 6 µg/mL (Vaccinia virus [11]) [%]	Activity [12]	inhibition at 3 µg/mL (Vaccinia virus [13]) [%]	Activity [14]	Activity [15]	Activity [16]	Activity [17]	Activity (Human alphaherpesvirus 1 [18])	Activity (Sus scrofa)	Activity (Vaccinia virus [19])
CCCCn1cnc(N)c2ncnc1-2 [3-BUTYLADENINE]	0	0	105	0	0	0	0	0	1	–	–	–	–	–	–	–	–	–	–	–
Nc1ncn(CC2CCCCC2)c2ncnc1-2	7	0	8.65	0	0	0	0	0	–	–	–	–	–	–	–	–	–	–	–	–
Cc1ccccc1Cn1cnc(N)c2ncnc1-2	0	0	836	0	0	0	30	0	–	Toxic	–	–	–	–	–	–	–	–	–	–
Nc1ncn(Cc2ccc(Cl)cc2)c2ncnc1-2	100	0	77	70	0	0	15	51	–	Toxic	–	–	–	–	–	–	–	–	–	–
CCCCCCn1cnc(N)c2ncnc1-2	100	0	4.56	77	0	0	16	27	–	Toxic	–	–	–	–	–	–	–	–	–	–
CCCn1cnc(N)c2ncnc1-2 [3-PROPYLADENINE]	0	0	1130	0	0	0	0	0	0	–	0	–	–	–	–	–	–	–	–	–
Nc1ncn(Cc2ccccc2)c2ncnc1-2 [3-BENZYLADENINE]	3	0	8.88	0	0	0	0	0	3	–	–	–	–	–	–	–	–	–	–	–
CC(C)CCn1cnc(N)c2ncnc1-2	7	0	974	7	0	0	27	0	8	–	0	–	–	–	–	–	–	–	–	–
CCCCCn1cnc(N)c2ncnc1-2	72	0	2.44	35	0	0	3	33	96	–	–	–	–	–	–	–	–	–	–	–
Nc1ncn(Cc2ccc(Cl)c(Cl)c2)c2ncnc1-2	–	0	6.8	–	0	27	–	100	–	Toxic	87	Toxic	47	Toxic	Toxic	–	–	–	–	–
Nc1ncn(Cc2cccc(C(F)(F)F)c2)c2ncnc1-2	–	–	68.2	–	–	–	–	–	–	–	–	–	–	–	–	–	–	–	–	–
Nc1ncn(Cc2ccc(Cl)cc2Cl)c2ncnc1-2	–	0	680	–	0	20	–	0	–	Toxic	0	Toxic	–	Toxic	Toxic	–	–	–	–	–
Cc1ccc(Cn2cnc(N)c3ncnc2-3)cc1C	–	42	79	–	0	–	–	0	–	Toxic	0	Toxic	0	Toxic	Toxic	Toxic	–	–	–	–
Cc1ccc(Cn2cnc(N)c3ncnc2-3)cc1	10	0	83.6	8	0	0	0	0	–	Toxic	–	–	–	–	–	–	–	–	–	–
Cc1cccc(Cn2cnc(N)c3ncnc2-3)c1	0	0	83.6	0	0	0	9	0	–	Toxic	–	–	–	–	–	–	–	–	–	–
CCn1cnc(N)c2ncnc1-2 [3-ETHYLADENINE]	0	0	> 1230	0	0	0	0	0	0	–	0	–	–	–	–	–	–	–	–	–
Nc1ncn(Cc2ccccc2Br)c2ncnc1-2	100	100	658	100	71	100	100	34	–	Toxic	0	–	0	–	–	–	inactive	inactive	Toxic	inactive
Nc1ncn(Cc2ccccc2Cl)c2ncnc1-2	100	42	770	0	0	100	100	0	–	Toxic	0	–	0	–	–	–	–	–	–	–
Nc1ncn(Cc2cccc(Cl)c2)c2ncnc1-2	37	0	7.7	16	0	0	45	0	100	–	0	–	–	–	–	–	–	–	–	–
Nc1ncn(Cc2ccco2)c2ncnc1-2	0	0	–	0	0	0	0	–	0	–	–	–	–	–	–	–	–	–	–	–
